The source of these data is ChEMBL document CHEMBL4706565, “Anti-glioma effects of 2-aminothiophene-3-carboxamide derivatives, ANO1 channel blockers” (Eur J Med Chem, 2020).

As usually defined, the inhibition is how much of the control response was suppressed. The GI50 is the concentration that inhibits growth by half. Broadly, the pIC50 is −log10 of the IC50, conventionally taken in molar units. Lower therefore signals a large IC50.

The target in data set [1] is T1, Anoctamin-1 (Homo sapiens) (UniProt Q5XXA6).
T1 sequence (whole entry): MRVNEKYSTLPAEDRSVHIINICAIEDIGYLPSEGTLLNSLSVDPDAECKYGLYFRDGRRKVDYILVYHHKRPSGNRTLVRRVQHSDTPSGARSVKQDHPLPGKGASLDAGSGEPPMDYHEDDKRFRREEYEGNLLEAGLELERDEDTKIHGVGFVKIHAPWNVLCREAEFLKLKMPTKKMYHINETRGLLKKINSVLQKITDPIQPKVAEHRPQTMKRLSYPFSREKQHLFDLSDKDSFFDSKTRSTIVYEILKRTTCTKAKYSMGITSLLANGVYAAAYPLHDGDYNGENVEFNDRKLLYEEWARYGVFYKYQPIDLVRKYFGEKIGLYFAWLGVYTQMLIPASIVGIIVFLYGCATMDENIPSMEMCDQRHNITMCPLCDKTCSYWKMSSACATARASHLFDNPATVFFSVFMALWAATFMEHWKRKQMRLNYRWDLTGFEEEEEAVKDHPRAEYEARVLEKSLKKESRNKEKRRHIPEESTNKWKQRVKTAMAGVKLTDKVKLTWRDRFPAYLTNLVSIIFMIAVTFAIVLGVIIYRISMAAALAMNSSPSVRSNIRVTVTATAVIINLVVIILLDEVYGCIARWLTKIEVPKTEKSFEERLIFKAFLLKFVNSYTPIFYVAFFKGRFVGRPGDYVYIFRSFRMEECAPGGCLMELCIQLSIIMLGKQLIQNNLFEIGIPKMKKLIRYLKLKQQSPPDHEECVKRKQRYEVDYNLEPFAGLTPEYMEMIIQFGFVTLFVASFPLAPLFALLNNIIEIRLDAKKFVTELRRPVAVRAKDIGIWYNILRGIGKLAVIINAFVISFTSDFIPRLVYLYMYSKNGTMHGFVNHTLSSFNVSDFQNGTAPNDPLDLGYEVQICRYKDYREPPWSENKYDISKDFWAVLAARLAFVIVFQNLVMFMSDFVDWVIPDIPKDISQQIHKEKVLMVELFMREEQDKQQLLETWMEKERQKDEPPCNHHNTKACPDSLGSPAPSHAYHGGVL
The data set can be described thus: Inhibition of human ANO1 channel expressed in HEK293 cells at 10 uM incubated for 10 mins by FLIPR assay relative to control. The format is cell-based. An outline of the steps: (§1)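 HEK293 cells expressing human ANO1, 50,000 cells/well, plated overnight. Loaded with FLIPR Red membrane-potential dye in HEPES-buffered saline (pH 7.4) for 40-60 min at room temperature. Compound added for 10 min at room temperature, final DMSO 0.5%.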

Data set [2] has as its system U-251. Kind of data set: Antiproliferative activity against human U251 cells overexpressing ANO1 assessed as reduction in cell viability measured after 72 hrs by Celltiter-glo assay. The class given is functional. An outline of the steps:
(§2)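 5.0×10^3 cells/well seeded, overnight, then compounds added as 1:4 serial dilutions in DMSO; viability read after 72 h with CellTiter-Glo luminescence. GI50 from fitted dose-response curves; triplicate wells, SD from three independent experiments. DMEM for U251 and U138, MEM for U87MG, both with 10% FBS and pen/strep, 37 °C, 5% CO2.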

Data set [3] concerns U-251. Kind of data set: Inhibition of cell migration in human U251 cells incubated for 18 hrs by wound healing assay. The format is functional, cell-based. Conditions: dose 1-10 µM. An outline of the steps: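 U251 monolayer, 2.0×10^5 cells/well, plated overnight, then scratched and washed with PBS. Incubated 18 h in complete medium with compound (1, 5 or 10 μM). Wound area imaged before and after incubation; migration ratio taken from migrated area. One-way ANOVA.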

A short description of data set [4]: Antiproliferative activity against mouse primary astrocytes assessed as reduction in cell viability measured after 72 hrs by Celltiter-Glo luminescent assay. The format is cell-based, Astrocyte. An outline of the steps: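 Primary astrocytes isolated from adult mouse brain by a previously reported method. 5.0×10^3 cells/well, compound as 1:4 serial DMSO dilutions, CellTiter-Glo viability at 72 h.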
Background: In ATP-based viability assays light output follows the ATP content of the culture.

Data set [5] deals with U-251. The data set can be described thus: Inhibition of colony formation in human U251 cells at 3 uM incubated for 14 days by crystal violet dye based assay. Conditions: time 14.0 day. The class given is functional, cell-based. An outline of the steps:
(§3)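 U251 cells, 1.0×10^3 per well, treated with compound (1, 3 or 10 μM) for 2 weeks at 37 °C, 5% CO2. Colonies stained 24 h with crystal violet in methanol/formaldehyde/PBS, washed, extracted with 10% acetic acid and read at A570 nm. Compared against DMSO control.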

Data set [6] relates to U-251. The data set can be described thus: Inhibition of colony formation in human U251 cells incubated for 14 days by crystal violet dye based assay. The conditions noted are these: dose 1-10 µM, time 14.0 day. The class given is functional, cell-based. An outline of the steps:
as §3

In data set [7] the test system is U-251. Kind of data set: Inhibition of anchorage-independent colony formation in human U251 cells at 10 uM incubated for 14 days by crystal violet staining based soft agar colony formation assay. The class given is functional, cell-based. The conditions noted are these: time 14.0 day. An outline of the steps:
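Soft agar assay: 2.0×10^3 U251 cells in complete medium with 0.3% agar over a 0.6% bottom agar layer. Treated with compounds at 1-100 μM for 14 days, 37 °C, 5% CO2. Colonies stained with crystal violet for 24 h, whole wells photographed and colonies counted against DMSO control; n = 3.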

The target in data set [8] is T2, Protein tweety homolog 1 (Mus musculus) (UniProt Q9D3A9).
T2 sequence (whole entry): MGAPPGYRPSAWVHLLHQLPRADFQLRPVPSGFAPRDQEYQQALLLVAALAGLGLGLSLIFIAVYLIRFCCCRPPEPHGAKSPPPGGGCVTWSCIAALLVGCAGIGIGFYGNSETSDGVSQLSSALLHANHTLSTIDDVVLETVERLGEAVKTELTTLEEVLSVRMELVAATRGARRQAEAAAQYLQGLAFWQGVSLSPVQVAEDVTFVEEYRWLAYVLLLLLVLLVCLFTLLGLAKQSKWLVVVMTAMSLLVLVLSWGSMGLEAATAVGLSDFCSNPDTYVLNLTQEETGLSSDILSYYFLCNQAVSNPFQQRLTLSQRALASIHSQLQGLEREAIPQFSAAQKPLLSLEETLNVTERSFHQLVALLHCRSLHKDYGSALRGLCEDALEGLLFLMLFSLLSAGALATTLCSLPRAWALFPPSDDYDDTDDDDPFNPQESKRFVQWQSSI
Kind of data set: Inhibition of GFP-fused mouse TTYH1 channel expressed in HEK293A cells assessed as inhibition of channel current amplitude at 1 to 10 uM at membrane potential of +80 mV by patch clamp electrophysiology assay. The conditions noted are these: HEK293-A, dose 1-10 µM. The format is cell-based. An outline of the steps: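 Whole-cell recording at room temperature in HEK293A cells transfected with GFP-mANO1, GFP-mANO2 or GFP-mTTYH1. 1 s ramps from +80 to -80 mV, holding potential -10 mV. For ANO1/ANO2: pipette CsCl 146 mM with Ca-EGTA-NMDG, pH 7.3; bath NaCl-based, pH 7.3. For TTYH1: Tris-aspartate pipette (pH 7.2) and Tris-HCl bath (pH 7.4), with […] and BaCl2 added to block K+ channels, and hypotonic (220 mOsm/kg) bath. Washout recordings assessed reversibility.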
On the technique in general: In patch-clamp work, channel activity is measured electrically.

The target in data set [9] is T3, Anoctamin-1 (Homo sapiens, UniProt Q5XXA6).
T3 sequence (Q5XXA6 whole entry): T1 sequence (whole entry)
Kind of data set: Inhibition of human ANO1 channel expressed in HEK293 cells incubated for 10 mins by FLIPR assay. The class given is cell-based. An outline of the steps:
as §1

The subject of data set [10] is U138-MG. The data set can be described thus: Antiproliferative activity against human U138 cells overexpressing ANO1 assessed as reduction in cell viability measured after 72 hrs by Celltiter-glo assay. The format is functional. An outline of the steps:
as §2

pIC50: −log10 of the molar value. Active and inactive are the calls of the source. The calls are words filed in the database; no cut-off is given here.

On to `NC(=O)c1c(NC(=S)NC(=O)c2ccc(Cl)cc2)sc2c1CCC2`, for which the inhibition in [1] is 72.2%; in data set [3], “Dose-dependent effect”; in data set [6], “Dose-dependent effect”. The GI50 stood at 12 µM in data set [2] and 13.2 µM in data set [10]. Moreover, the GI50 at 72 h in [4] worked out at 45.1 µM. Also, the inhibition result in [5] was “Active”. The inhibition entry in [7] and in data set [8] was “inactive” each time. The compound further gave a negative-log IC50 (pIC50) in data set [9] of 5.63.
For `CC(C)(C)C(=O)Nc1sc2c(c1C(N)=O)CCC(C(C)(C)C)C2` (stereo not given), the results for the inhibition in data set [1], in data set [3] and in [6] were 86.9%, “Dose-dependent effect” and “Dose-dependent effect”, respectively. The results for the GI50 in data set [2] and in data set [10] were 12.6 µM and 22.2 µM, respectively. For the same compound, in data set [4], the GI50 at 72 h came to 94.8 µM. Moreover, in [5], the inhibition result was “Active”. Moreover, the inhibition entry in [7] and in data set [8] was “inactive” throughout. This compound showed a pIC50 in data set [9] of 5.51.
